Compound activity: PubChem, several laboratories
An excerpt weighted towards active compounds, which were near 1.6% of everything screened.
SUMO1 PPI mod: modulators of human SUMO1-mediated protein-protein interactions | inhibition, % at 20 µM | hit rate 0.33% among 360,000 | P63165 | SUMO1 binding to a labelled peptide, TR-FRET, 1 h; in the data active = inhibition above about 37%
Target sequence (P63165 whole entry, looked up): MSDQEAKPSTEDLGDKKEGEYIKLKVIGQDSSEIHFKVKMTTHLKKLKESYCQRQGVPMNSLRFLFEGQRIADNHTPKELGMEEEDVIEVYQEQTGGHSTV
STEP inh: inhibitors of human striatal-enriched phosphatase STEP. P54829. recombinant STEP, OMFP fluorogenic substrate, fluorescence. inhibition, % at 20 µM. hit rate 0.25% among 360,000. AID 588621;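 active = inhibition at 20 µM, scaled per plate between control wells, above about 37%, limit read from the data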;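 note: 0% = DMSO with enzyme and substrate and 100% = substrate only without enzyme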
Target sequence (P54829 whole entry, looked up): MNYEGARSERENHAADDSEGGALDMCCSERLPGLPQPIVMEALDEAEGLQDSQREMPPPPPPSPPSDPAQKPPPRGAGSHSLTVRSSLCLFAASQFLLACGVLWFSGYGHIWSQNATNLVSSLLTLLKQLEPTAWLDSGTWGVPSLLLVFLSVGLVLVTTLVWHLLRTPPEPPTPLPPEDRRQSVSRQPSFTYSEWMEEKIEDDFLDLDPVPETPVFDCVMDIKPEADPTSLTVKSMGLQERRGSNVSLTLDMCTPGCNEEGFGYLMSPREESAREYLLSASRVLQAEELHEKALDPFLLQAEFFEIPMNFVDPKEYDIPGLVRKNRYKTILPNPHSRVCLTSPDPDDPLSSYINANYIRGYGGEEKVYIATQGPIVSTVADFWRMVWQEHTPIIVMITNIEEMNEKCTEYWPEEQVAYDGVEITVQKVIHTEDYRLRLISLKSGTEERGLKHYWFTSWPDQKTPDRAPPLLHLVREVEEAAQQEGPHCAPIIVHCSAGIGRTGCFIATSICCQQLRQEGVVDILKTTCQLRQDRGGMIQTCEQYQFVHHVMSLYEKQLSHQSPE
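Assay system: isolated STEP enzyme. Buffer or medium: pH 6.0 Bis-Tris with DTT and Tween 20. Also added: fluorogenic phosphatase substrate OMFP at 25 µM final. Dosing: 20 µM, 1% DMSO. Timing: 20 min reaction, room temperature, in the dark. Measured by: fluorescence intensity, excitation 480 nm, emission 540 nm. Evaluation: normalized % inhibition.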
LMPTP block: blocks human LMPTP phosphatase; recombinant LMPTP-A, OMFP fluorogenic substrate, fluorescence intensity; inhibition, % at 20 µM; hit rate 0.22% among 360,000; AID 651560;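 active = compounds that cut the enzyme signal by at least half of the control window in the single-dose screen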;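 note: plate controls were DMSO wells with enzyme plus substrate for no effect and substrate without enzyme for full effect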
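Buffer or medium: Bis-Tris pH 6.0, DTT, detergent; Assay system: LMPTP-A enzyme; Quantity: 0.625 nM enzyme; Detection: endpoint fluorescence intensity; Times: 50 min dark incubation at room temperature; Controls: substrate-only low control, DMSO enzyme-plus-substrate high control; Doses: single 20 µM dose; Read-out: percent inhibition versus substrate-only and uninhibited controls; Reagent: 400 µM OMFP.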
F508del corr: correctors of CFTR F508del function in bronchial epithelial cells; CFBE cells, YFP halide quenching; stimulated with forskolin plus potentiator P3; % fluorescence drop versus neutral controls; activity (quench increase), % at 7.58 µM; hit rate 0.36% among 350,000;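 active = mean added fluorescence quench of at least 8% versus neutral control, with both replicates also reaching 8%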;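 note: cells transiently co-express mutant CFTR-F508del with the halide-sensitive YFP; corrector assay measuring rescue of mutant channel to the surface after 24 h compound exposure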
DNMT1 inh: DNMT1 (human) enzyme inhibition; AID 588458; P26358; inhibition (reported as % activation of signal), % at 10 µM; DNMT1 molecular beacon, Hinp1I cleavage, fluorescence; hit rate 0.83% among 360,000; in the data active = inhibition above about 50%
Scp1 inh: blocks human Scp-1 phosphatase activity | inhibition, % at 20 µM | Q9GZU7 | Recombinant Scp1, phosphopeptide, malachite green phosphate absorbance | AID 493091 | hit rate 0.88% among 340,000;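 active = inhibition above about 50% at 20 µM, limit read from the data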;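 note: plate controls were DMSO wells with enzyme for no effect and wells lacking enzyme for full effect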
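Test system: SCP-1 phosphatase catalytic domain, residues 76-261 | Compound dosing: One concentration, 20 µM, with 1.0% DMSO | Schedule: 45 min room-temperature reaction, 5 min colour, 30 min stabiliser | Detection: Absorbance at 630 nm | Read-out basis: % inhibition of SCP-1 phosphate liberation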
* = called active by the depositor; x = not tested or not shown.

SMILES	SUMO1 PPI mod	STEP inh	LMPTP block	F508del corr	DNMT1 inh	Scp1 inh
Nc1ccc(Cn2ccc3c4c(N)nc(N)nc4ccc32)cc1	27	2	64*	4	-4	17
Cc1ccc(S(=O)(=O)N(C)C[C@H]2Oc3c(NS(=O)(=O)c4ccc(Cl)cc4)cccc3C(=O)N([C@H](C)CO)C[C@H]2C)cc1	x	x	x	-1	x	x
CCCc1nc2c(=O)n(C)c(=O)nc-2n(C)n1	27	76*	72*	-8	97*	-7
Nn1cnc2c(c1=O)C1(CCCCC1)Cc1ccccc1-2	-2	-3	-1	x	2	1
Cc1noc(C)c1S(=O)(=O)N(C)C[C@H]1OCCCC[C@@H](C)Oc2ccc(NC(=O)Cc3ccccc3)cc2C(=O)N([C@H](C)CO)C[C@@H]1C	x	x	x	-1	x	x
O=C(C[C@@H]1CC[C@@H](NC(=O)CC2CC2)[C@H](CO)O1)NCc1ccc(Cl)cc1	x	x	x	0	x	x
O=C(C[C@H]1CC[C@H](NC(=O)c2ccncc2)[C@H](CO)O1)NCc1ccncn1	x	x	x	-1	x	x
O=C(CSc1nnc2ccc(-c3ccco3)nn12)Nc1ccccc1F	6	2	53*	-3	10	4
O=c1c2ccccc2sn1-c1nccs1	5	0	1	-10	0	96*
COc1cccc(-c2ccc3n(c2=O)C[C@H]2[C@H](CO)[C@@H](C(=O)N4CCOCC4)N[C@@H]32)c1	x	x	x	-4	x	x
COc1ccc(S(=O)(=O)NC[C@H]2CC[C@H]3[C@H](CN3Cc3cc(F)ccc3F)O2)cc1	x	x	x	5	x	x
CN(C)c1ccc(Nc2nc(N)c3ccccc3n2)cc1	13	1	6	0	0	5
COc1cccc2oc3cc(C#Cc4ccccn4)ccc3c(=O)c12	x	x	x	-3	x	59*
CC(=O)N(C)C[C@H]1Oc2cc(-c3cncnc3)ccc2S(=O)(=O)N([C@H](C)CO)C[C@H]1C	x	x	x	-4	x	x
CN(C)CCNC(=O)c1cccc(-c2cnc3c(NC=O)cc(-c4ccccc4F)cn23)c1	9	2	-3	3	-4	x
CCC(=O)N1C[C@@H](C)[C@@H](OC)CN(C)C(=O)c2cc(NS(C)(=O)=O)ccc2OC[C@H]1C	x	x	x	-2	x	x
COc1ccc(C(=O)Nc2nnc(CC(=O)N/N=C/c3ccc(O)cc3O)s2)cc1	79*	10	13	1	23	x
CCc1ccc(NC(=O)Cn2cnc3c(=O)n(C)c(=O)n(C)c32)cc1	3	0	-1	2	-1	28
C[C@H](CO)N1C[C@H](C)[C@@H](CN(C)C(=O)Nc2ccc3c(c2)OCO3)OCCCC[C@H](C)Oc2ccc(NS(=O)(=O)c3ccc(F)cc3)cc2C1=O	x	x	x	-4	x	x
CC(=O)Nc1ccc(-c2csc(NC(=O)CN3C(=O)NC4(CCCC4)C3=O)n2)cc1	4	2	4	8.1*	-11	2
O=C(N/N=C/c1ccc2c(c1)OCO2)c1ccc2c(c1)OCCO2	-8	-1	0	x	1	-3
O=C(O)CCCCCNc1nc(-c2ccccc2)nc2ccccc12	12	1	59*	0	1	-5
Cc1c(C)c2c(OCC(=O)N3CCC(O)CC3)cc3c(c2oc1=O)CCC(C)(C)O3	-8	0	1	9.2*	-1	-1
CCCCCCCCCCCCCCCC(O)C[N+](C)(C)CCO (stereo unspecified)	-176	4	-3	1	1	82*
CC(=O)N1CCCCN2[C@H](CO)[C@H](c3ccc(-c4cccc(C(=O)N(C)C)c4)cc3)[C@@H]2C1	x	x	x	-1	x	x
SMILES	SUMO1 PPI mod	STEP inh	LMPTP block	F508del corr	DNMT1 inh	Scp1 inh
Cc1nc2ccc(C(=O)N/N=C/c3cc([N+](=O)[O-])ccc3O)cc2[nH]1	-8	49*	17	x	2	38
CN(C)c1ccc(Sc2ccc3nc(N)nc(N)c3c2)cc1	-31	2	51*	6	-20	x
O=C(Cc1ccccc1)N1CC(=O)N2[C@H](CO)[C@@H](c3ccc(-c4ccc(F)cc4)cc3)[C@@H]2C1	x	x	x	6	x	x
Cc1cc(/C=C2\SC(=O)NC2=O)c(C)n1-c1ccc(N(C)C)cc1	-4	-1	-1	-1	1	4
NC(=S)Cc1nc(-c2ccccc2)cs1	-2	4	0	x	50*	4
COC(=O)C[C@H]1CC[C@H]2[C@H](COc3ccc(NS(=O)(=O)c4ccc(F)cc4)cc3C(=O)N2C)O1	x	x	x	-4	x	x
C[C@H]1CN([C@@H](C)CO)C(=O)Cc2cc(N(C)C)ccc2O[C@@H]1CN(C)S(=O)(=O)c1ccccc1	x	x	x	3	x	x
NC(=O)CC(c1ccccc1)c1ccc2c(c1)OCO2 (stereo unspecified)	20	3	-1	0	1	-5
O=C(NCc1cc(C(F)(F)F)ccc1Cl)c1cccc2c1C(=O)c1ccc(N3CCC(N4CCCCC4)CC3)cc1S2(=O)=O	64*	1	21	1	7	x
CN(C[C@H](Cc1ccccc1)N(C[C@H](Cc1ccccc1)N(CCC(C)(C)C)N=O)N=O)N=O	6	3	0	8.8*	-13	5
O=C(N/N=C/c1cc(Br)cc(Cl)c1O)c1ccc2c(c1)OCO2	30	99*	74*	12*	2	91*
CN(C)S(=O)(=O)c1ccc(C(=O)OCC(=O)c2ccc3c(c2)NC(=O)CO3)cc1	15	6	57*	0	41	-8
CC1(C)CC[C@]2(C(=O)n3ccnc3)CC[C@]3(C)[C@H](C(=O)C=C4[C@@]5(C)C=C(C#N)C(=O)C(C)(C)[C@@H]5CC[C@]43C)[C@@H]2C1	44*	2	-2	-31	60*	15
Nc1[nH]n(-c2ccccc2)c(=O)c1N=Nc1ccccc1[N+](=O)[O-]	-10	-1	0	x	-3	-5
O=C(CN1CCN(c2ccccc2F)CC1)c1ccc2cc[nH]c2c1	-1	2	67*	0	-19	2
Cc1cc(NC(=O)CN2C(=O)NC3(CCCCCC3)C2=O)ccc1Br	3	2	0	32*	-2	-11
CCCN(C)C[C@H]1OCCCC[C@H](C)Oc2ccc(NS(=O)(=O)c3c(C)noc3C)cc2C(=O)N([C@@H](C)CO)C[C@H]1C	x	x	x	-3	x	x
Oc1ccc(/C=N/Nc2ccnc3cc(Cl)ccc23)cc1O	55*	2	48	0	4	-7
Cc1cc(O)c(NC(=O)c2cccc([N+](=O)[O-])c2)cc1C	-11	16	-1	-3	2	1
COc1ccc(S(=O)(=O)N2CC[C@@H]3[C@@H](CO)Nc4ccc(-c5cccc(C#N)c5)cc4[C@@H]32)cc1	x	x	x	13*	x	x
